Laboratory results published in ChEMBL document CHEMBL4732120, “Discovery of novel PARP/PI3K dual inhibitors with high efficiency against BRCA-proficient triple negative breast cancer” (Eur J Med Chem, 2021).

Experiments:
[1] = Toxicity in Sprague-Dawley rat assessed as change in body weight at 1000 mg/kg, po administered as single dose measured on day 2 (reference value: 273 +/- 15 g); assay type: organism-based; conditions: in vivo, 48 h, time 2 day
MDA-MB-468 [2] = experiment: Induction of apoptosis in human MDA-MB-468 cells assessed as early apoptotic cells at 1 uM measured after 72 hrs by Annexin V-FITC/propidium iodide staining based flow cytometry (reference value: 3.88%); assay type: functional
[3] = Elimination half life in monkey liver microsomes measured after 1 hr; assay type: ADME, Macaca mulatta, Microsome; conditions: rhesus monkey, read-out: beta t1/2
In short: (§1)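 Compound incubated 1 h with mouse, rat, dog, monkey or human liver microsomes. Derived values were the elimination rate constant k, the elimination half-life T1/2 and the intrinsic clearance CLint.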

[4] = Elimination rate constant in human liver microsomes measured after 1 hr; assay type: ADME, Microsome; in short: as §1
[5] = Intrinsic clearance in dog liver microsomes measured after 1 hr; assay type: ADME, Canis lupus familiaris, Microsome; conditions: read-out: CLH; in short: as §1
[6] = molecular target: Phosphatidylinositol 4,5-bisphosphate 3-kinase catalytic subunit gamma isoform (Homo sapiens, UniProt P48736); experiment: Inhibition of PI3Kgamma (unknown origin)
Phosphatidylinositol 4,5-bisphosphate 3-kinase catalytic subunit gamma isoform, sequence (P48736 whole entry, canonical isoform): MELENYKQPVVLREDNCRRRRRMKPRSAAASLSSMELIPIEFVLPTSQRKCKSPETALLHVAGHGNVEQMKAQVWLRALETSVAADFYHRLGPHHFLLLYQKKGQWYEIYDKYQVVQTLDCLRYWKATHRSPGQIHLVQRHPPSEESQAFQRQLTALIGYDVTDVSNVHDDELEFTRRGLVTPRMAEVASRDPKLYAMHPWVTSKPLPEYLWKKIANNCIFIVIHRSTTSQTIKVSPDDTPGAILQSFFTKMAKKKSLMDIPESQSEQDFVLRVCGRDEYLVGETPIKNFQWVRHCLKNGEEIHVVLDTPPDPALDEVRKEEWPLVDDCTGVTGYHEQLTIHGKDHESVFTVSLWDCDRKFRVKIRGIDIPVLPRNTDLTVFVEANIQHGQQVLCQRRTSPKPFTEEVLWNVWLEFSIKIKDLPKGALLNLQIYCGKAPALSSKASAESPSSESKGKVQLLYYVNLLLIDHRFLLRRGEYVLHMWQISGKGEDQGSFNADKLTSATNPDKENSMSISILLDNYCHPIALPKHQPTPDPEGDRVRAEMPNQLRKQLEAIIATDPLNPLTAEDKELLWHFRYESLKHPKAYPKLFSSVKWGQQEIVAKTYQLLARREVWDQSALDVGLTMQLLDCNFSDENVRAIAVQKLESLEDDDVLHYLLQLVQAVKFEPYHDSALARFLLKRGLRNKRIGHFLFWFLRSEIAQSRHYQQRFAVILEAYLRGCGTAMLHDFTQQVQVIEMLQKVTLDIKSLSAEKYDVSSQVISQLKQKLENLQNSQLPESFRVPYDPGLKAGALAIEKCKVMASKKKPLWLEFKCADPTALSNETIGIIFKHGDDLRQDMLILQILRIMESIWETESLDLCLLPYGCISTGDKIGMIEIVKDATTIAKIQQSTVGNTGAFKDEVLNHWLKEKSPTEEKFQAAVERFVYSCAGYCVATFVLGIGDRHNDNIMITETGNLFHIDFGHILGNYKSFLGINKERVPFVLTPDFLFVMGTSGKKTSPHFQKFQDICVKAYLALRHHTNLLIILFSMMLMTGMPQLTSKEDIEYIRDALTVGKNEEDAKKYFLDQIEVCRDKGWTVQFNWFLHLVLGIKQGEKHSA

[7] = Elimination half life in rat liver microsomes measured after 1 hr; assay type: ADME, Microsome; conditions: read-out: beta t1/2; in short: as §1
[8] = Intrinsic clearance in human liver microsomes measured after 1 hr; assay type: ADME, Microsome; conditions: read-out: CLH; in short: as §1
[9] = Elimination rate constant in dog liver microsomes measured after 1 hr; assay type: ADME, Canis lupus familiaris, Microsome; in short: as §1
[10] = molecular target: Phosphatidylinositol 4,5-bisphosphate 3-kinase catalytic subunit alpha isoform (Homo sapiens, UniProt P42336); experiment: Inhibition of PI3Kalpha (unknown origin)
Phosphatidylinositol 4,5-bisphosphate 3-kinase catalytic subunit alpha isoform, sequence (P42336 whole entry, canonical isoform): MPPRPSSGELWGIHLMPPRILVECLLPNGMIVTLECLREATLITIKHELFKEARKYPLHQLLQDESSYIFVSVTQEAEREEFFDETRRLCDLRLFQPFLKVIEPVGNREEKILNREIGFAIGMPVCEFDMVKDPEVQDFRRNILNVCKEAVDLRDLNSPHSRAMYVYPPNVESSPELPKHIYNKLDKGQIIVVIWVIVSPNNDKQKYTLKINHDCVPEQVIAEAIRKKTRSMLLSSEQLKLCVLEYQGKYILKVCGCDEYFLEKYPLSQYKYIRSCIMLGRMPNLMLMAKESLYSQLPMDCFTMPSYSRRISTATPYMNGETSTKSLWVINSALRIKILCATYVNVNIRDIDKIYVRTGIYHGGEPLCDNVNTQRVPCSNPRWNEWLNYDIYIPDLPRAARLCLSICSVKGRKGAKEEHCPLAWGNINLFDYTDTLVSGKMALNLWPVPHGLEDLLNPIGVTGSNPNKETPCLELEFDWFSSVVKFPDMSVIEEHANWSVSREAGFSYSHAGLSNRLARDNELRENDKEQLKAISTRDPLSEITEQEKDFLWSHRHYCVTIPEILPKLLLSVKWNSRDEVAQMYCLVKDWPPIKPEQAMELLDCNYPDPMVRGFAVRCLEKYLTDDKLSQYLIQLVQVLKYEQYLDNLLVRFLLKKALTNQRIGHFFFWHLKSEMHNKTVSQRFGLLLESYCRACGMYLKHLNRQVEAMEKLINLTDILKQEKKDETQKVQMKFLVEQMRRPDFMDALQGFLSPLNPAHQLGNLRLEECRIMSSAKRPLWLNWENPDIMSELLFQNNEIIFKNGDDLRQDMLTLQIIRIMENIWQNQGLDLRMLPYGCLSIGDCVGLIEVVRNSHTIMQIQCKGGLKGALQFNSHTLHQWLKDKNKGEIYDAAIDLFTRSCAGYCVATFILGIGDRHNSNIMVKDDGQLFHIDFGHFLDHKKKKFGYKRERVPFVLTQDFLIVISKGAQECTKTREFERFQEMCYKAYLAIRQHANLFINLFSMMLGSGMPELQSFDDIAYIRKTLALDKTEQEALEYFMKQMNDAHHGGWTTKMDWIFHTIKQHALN
In short: (§2)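 PARP-1 and PI3Kα enzyme inhibition. IC50 taken from dose-response curves and given as mean ± SD of three independent experiments.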

[11] = Toxicity in MDA-MB-468 cells xenografted BALB/c mouse assessed as change in body weight at 50 mg/kg, ip administered every two days for 34 days measured at 2 days interval during compound dosing; conditions: in vivo, 816 h
MDA-MB-468 [12] = experiment: Induction of apoptosis in human MDA-MB-468 cells assessed as viable cells at 1 uM measured after 72 hrs by Annexin V-FITC/propidium iodide staining based flow cytometry (reference value: 95.2%); assay type: functional; conditions: read-out: Activity
[13] = Toxicity in […] cells xenografted BALB/c mouse assessed as mortality at 50 mg/kg, ip administered every two days for 34 days; assay type: organism-based; conditions: in vivo, 816 h, time 34 day
[14] = Toxicity in Sprague-Dawley rat assessed as change in body weight at 1000 mg/kg, po administered as single dose measured on day 7 (reference value: 298 +/- 14 g); assay type: organism-based; conditions: in vivo, 168 h, time 7 day
[15] = Elimination half life in human liver microsomes measured after 1 hr; assay type: ADME, Microsome; conditions: read-out: beta t1/2; in short: as §1
[16] = molecular target: Poly [ADP-ribose] polymerase 2 (Homo sapiens, UniProt Q9UGN5); experiment: Inhibition of PARP2 (unknown origin)
Poly [ADP-ribose] polymerase 2, sequence (Q9UGN5 whole entry): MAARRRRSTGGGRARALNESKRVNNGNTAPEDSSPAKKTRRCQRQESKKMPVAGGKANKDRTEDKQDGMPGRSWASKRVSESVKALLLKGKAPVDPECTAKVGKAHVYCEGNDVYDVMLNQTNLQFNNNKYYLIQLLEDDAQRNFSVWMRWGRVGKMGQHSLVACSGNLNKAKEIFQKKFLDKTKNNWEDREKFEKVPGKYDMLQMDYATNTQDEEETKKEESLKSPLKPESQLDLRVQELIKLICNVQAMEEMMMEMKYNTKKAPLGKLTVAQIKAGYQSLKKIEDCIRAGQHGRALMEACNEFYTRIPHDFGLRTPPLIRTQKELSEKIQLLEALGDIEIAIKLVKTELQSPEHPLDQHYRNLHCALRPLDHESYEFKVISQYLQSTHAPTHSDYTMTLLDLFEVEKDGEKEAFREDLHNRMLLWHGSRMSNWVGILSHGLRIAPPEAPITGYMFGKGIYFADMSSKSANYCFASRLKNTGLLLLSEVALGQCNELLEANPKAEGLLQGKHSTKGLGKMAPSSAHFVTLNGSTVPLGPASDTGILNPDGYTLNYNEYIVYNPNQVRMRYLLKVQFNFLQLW

[17] = Elimination rate constant in rat liver microsomes measured after 1 hr; assay type: ADME, Microsome; in short: as §1
MDA-MB-468 [18] = experiment: Antiproliferative activity against human MDA-MB-468 cells measured after 7 days by Celltiter-glo assay; assay type: functional, cell-based; conditions: MDA-MB-468, 168 h
In short: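 MDA-MB-468 cells grown in RPMI1640 with 10% FBS at 37 °C, 5% CO2. Seeded the day before dosing, grown 12 h, then exposed to a range of concentrations for 7 days. Viability read by CellTiter-Glo luminescence after 10 min at room temperature. Inhibition % = (1 − (RLU cpd − blank)/(RLU DMSO − blank)) × 100. IC50 from nonlinear regression of normalized dose-response.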

[19] = molecular target: Poly [ADP-ribose] polymerase 1 (Homo sapiens, UniProt P09874); experiment: Inhibition of PARP1 (unknown origin); in short: as §2
Poly [ADP-ribose] polymerase 1, sequence (P09874 whole entry): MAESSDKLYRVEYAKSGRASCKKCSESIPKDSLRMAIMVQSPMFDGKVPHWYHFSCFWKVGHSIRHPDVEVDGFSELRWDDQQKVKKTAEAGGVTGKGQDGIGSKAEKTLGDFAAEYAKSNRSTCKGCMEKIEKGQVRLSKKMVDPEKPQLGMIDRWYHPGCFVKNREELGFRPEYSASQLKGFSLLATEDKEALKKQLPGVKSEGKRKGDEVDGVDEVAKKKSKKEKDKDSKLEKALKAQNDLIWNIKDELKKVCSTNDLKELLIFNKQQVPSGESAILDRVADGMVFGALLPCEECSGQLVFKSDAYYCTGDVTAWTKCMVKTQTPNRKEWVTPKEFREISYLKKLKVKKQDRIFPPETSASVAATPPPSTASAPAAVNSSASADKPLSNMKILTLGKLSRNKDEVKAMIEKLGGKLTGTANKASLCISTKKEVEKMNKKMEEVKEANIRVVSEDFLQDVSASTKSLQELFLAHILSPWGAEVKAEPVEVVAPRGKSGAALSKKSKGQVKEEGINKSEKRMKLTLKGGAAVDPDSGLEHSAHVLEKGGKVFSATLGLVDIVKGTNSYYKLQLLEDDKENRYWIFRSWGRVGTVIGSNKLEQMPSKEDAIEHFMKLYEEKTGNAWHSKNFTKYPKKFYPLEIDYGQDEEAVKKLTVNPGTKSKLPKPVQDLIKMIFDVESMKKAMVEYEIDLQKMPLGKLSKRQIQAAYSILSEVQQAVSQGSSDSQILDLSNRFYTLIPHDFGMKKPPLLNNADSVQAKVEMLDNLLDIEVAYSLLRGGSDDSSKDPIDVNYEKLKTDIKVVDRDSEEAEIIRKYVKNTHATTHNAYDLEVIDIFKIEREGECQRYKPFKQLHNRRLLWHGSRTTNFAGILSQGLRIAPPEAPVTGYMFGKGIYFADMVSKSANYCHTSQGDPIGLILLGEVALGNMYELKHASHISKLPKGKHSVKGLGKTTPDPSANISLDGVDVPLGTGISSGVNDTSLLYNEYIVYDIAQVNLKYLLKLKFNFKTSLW

[20] = Apparent permeability across apical to basolateral side in human Caco2 cells at 5 uM measured after 120 mins; assay type: ADME, cell-based; conditions: Caco-2
In short: (§3)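 Bidirectional permeability run, apical-to-basolateral and basolateral-to-apical. Test compound at 5 µM, incubated 120 min. Papp (10^-6 cm/s), recovery (%) and efflux ratio reported as the mean of two experiments.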

[21] = Intrinsic clearance in mouse liver microsomes measured after 1 hr; assay type: ADME, Microsome; conditions: read-out: CLH; in short: as §1
[22] = Elimination half life in dog liver microsomes measured after 1 hr; assay type: ADME, Canis lupus familiaris, Microsome; conditions: read-out: beta t1/2; in short: as §1
[23] = Toxicity in Sprague-Dawley rat assessed as death at 1000 mg/kg, po administered as single dose; assay type: organism-based; conditions: in vivo
In short: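 Sprague-Dawley rats, n = 6 (3 male, 3 female), given a single oral dose of 1000 mg/kg. Deaths and body-weight change were recorded to estimate the maximum tolerated dose.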

[24] = Elimination rate constant in monkey liver microsomes measured after 1 hr; assay type: ADME, Macaca mulatta, Microsome; conditions: rhesus monkey; in short: as §1
MDA-MB-468 [25] = experiment: Antitumor activity against human MDA-MB-468 cells xenografted in BALB/c mouse assessed as tumor growth inhibition at 50 mg/kg, ip administered every two days for 34 days relative to control; conditions: MDA-MB-468, ip, 816 h, read-out: TGI
[26] = Elimination half life in mouse liver microsomes measured after 1 hr; assay type: ADME, Microsome; conditions: read-out: beta t1/2; in short: as §1
[27] = Toxicity in Sprague-Dawley rat assessed as change in body weight at 1000 mg/kg, po administered as single dose measured during adaptation period (reference value: 258 +/- 13 g); assay type: organism-based; conditions: in vivo
[28] = molecular target: Voltage-gated inwardly rectifying potassium channel KCNH2 (Homo sapiens, UniProt Q12809); experiment: Inhibition of human ERG
[29] = molecular target: Phosphatidylinositol 4,5-bisphosphate 3-kinase catalytic subunit beta isoform (Homo sapiens, UniProt P42338); experiment: Inhibition of PI3Kbeta (unknown origin)
Phosphatidylinositol 4,5-bisphosphate 3-kinase catalytic subunit beta isoform, sequence (P42338 whole entry, canonical isoform): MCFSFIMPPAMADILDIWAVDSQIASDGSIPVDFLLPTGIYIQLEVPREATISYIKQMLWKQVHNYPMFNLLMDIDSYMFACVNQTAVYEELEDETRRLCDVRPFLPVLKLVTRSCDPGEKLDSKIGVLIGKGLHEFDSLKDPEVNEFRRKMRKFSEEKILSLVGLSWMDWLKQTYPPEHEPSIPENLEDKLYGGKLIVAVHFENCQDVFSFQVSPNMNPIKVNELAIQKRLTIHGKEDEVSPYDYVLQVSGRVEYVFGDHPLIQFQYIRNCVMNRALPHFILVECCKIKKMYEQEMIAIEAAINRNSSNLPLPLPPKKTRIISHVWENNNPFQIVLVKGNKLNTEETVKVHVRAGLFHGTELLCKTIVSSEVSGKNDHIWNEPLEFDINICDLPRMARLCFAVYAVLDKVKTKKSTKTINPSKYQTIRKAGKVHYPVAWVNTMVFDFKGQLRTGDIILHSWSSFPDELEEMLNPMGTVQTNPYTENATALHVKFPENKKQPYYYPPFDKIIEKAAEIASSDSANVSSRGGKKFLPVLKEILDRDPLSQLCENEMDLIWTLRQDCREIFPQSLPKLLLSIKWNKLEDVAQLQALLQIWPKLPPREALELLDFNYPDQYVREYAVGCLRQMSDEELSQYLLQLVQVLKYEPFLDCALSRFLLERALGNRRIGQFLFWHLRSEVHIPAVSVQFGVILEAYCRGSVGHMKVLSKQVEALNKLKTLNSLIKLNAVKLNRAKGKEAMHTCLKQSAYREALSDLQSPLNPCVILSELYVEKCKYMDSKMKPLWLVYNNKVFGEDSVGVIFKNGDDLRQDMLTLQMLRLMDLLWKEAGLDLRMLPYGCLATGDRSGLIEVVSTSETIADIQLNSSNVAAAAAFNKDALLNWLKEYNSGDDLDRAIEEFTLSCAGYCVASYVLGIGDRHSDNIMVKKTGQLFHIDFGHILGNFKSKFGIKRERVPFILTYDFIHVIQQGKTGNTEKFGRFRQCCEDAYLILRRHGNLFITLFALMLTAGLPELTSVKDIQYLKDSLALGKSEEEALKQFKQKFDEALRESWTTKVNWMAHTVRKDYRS

[30] = Elimination rate constant in mouse liver microsomes measured after 1 hr; assay type: ADME, Microsome; in short: as §1
[31] = Intrinsic clearance in monkey liver microsomes measured after 1 hr; assay type: ADME, Macaca mulatta, Microsome; conditions: rhesus monkey, read-out: CLH; in short: as §1
[32] = Apparent permeability across basolateral to apical side in human Caco2 cells assessed as drug recovery at 5 uM measured after 120 mins; assay type: ADME, cell-based; conditions: Caco-2, read-out: Drug recovery; in short: as §3
[33] = Apparent permeability across basolateral to apical side in human Caco2 cells at 5 uM measured after 120 mins; assay type: ADME, cell-based; conditions: Caco-2; in short: as §3
MDA-MB-468 [34] = experiment: Induction of apoptosis in human MDA-MB-468 cells assessed as necrotic cells at 1 uM measured after 72 hrs by Annexin V-FITC/propidium iodide staining based flow cytometry (reference value: 0.13%); assay type: functional
[35] = Intrinsic clearance in rat liver microsomes measured after 1 hr; assay type: ADME, Microsome; conditions: read-out: CLH; in short: as §1

Structure (SMILES): NC(=O)c1cccc2cc(C(=O)N3CCN(c4nc(-c5cnc(NC(=O)CN6CCOCC6)cc5C(F)(F)F)nc(N5CCOCC5)n4)CC3)oc12
- Activity [1]: 267 g
- Activity (MDA-MB-468 [2]): 15.8%
- half-life [3]: 59.1 min
- k el at 1 h [4]: 0.000122 s⁻¹
- microsomal CLint [5]: 29.3 µL/min/mg
- IC50 [6]: 1100 nM
- half-life [7]: 42.2 min
- microsomal CLint [8]: 14.7 µL/min/mg
- k el at 1 h [9]: 0.000245 s⁻¹
- IC50 [10]: 64 nM
- Activity [11]: Non-Toxic
- viability at 1 µM (MDA-MB-468 [12]): 67.2%
- Activity [13]: Non-Toxic
- Activity [14]: 281 g
- half-life [15]: 107 min
- IC50 [16]: 6.2 nM
- k el at 1 h [17]: 0.000275 s⁻¹
- IC50 (MDA-MB-468 [18]): 1400 nM
- IC50 [19]: 13.8 nM
- Papp A→B at 2 h, 5 µM [20]: 8.42 ×10⁻⁶ cm/s
- microsomal CLint [21]: 79.7 µL/min/mg
- half-life [22]: 47.3 min
- Activity [23]: Non-Toxic
- k el at 1 h [24]: 0.000255 s⁻¹
- inhibition in vivo at 50 mg/kg (MDA-MB-468 [25]): 54.6%
- half-life [26]: 17.4 min
- Activity [27]: 256 g
- IC50 [28]: 29400 nM
- IC50 [29]: 376 nM
- k el at 1 h [30]: 0.000663 s⁻¹
- microsomal CLint [31]: 30.7 µL/min/mg
- recovery at 2 h, 5 µM [32]: 99.9%
- Papp B→A at 2 h, 5 µM [33]: 22.1 ×10⁻⁶ cm/s
- Activity (MDA-MB-468 [34]): 3.47%
- microsomal CLint [35]: 32.9 µL/min/mg
